Experimental data taken from ChEMBL document CHEMBL1145630, “Antidiabetic activity of N-(6-substituted-1,3-benzothiazol-2-yl)benzenesulfonamides” (2008).

Legend:
[1] = molecular target: 11-beta-hydroxysteroid dehydrogenase 1 (Homo sapiens) (UniProt P28845); test: Inhibition of human 11beta-HSD1 expressed in HEK293 cells at 10 uM by scintillation proximity assay; type: cell-based
Procedure, shortened: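 Cell-based scintillation proximity assay in HEK293 cells stably transfected with full-length human hsd11b1, grown in DMEM. Compounds were added at 1% final DMSO with 20 nM tritiated cortisone (final), 2 h at 37 °C. Medium was mixed with anti-mouse YSi SPA beads and anti-cortisol antibody in Tris-HCl pH 7.0 buffer, 2 h at room temperature. Inhibition was calculated against an uninhibited control.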

Rattus norvegicus [2] = test: Antidiabetic effect in streptozo-nicotinamide rat model of diabetes assessed as change in blood glucose level at 100 mg/kg, po after 3 hrs relative to control; type: functional
Procedure, shortened: (§1)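 Type 2 diabetes was induced in overnight-fasted rats with i.p. streptozotocin 65 mg/kg, given 15 min after i.p. nicotinamide 110 mg/kg. Rats with glucose above 250 mg/dL at 72 h were used, n = 5 per group. Compounds were suspended in 1% Tween 80 and given orally. Controls received vehicle; glibenclamide 5 mg/kg was the reference. Caudal-vein glucose was read by glucose-oxidase glucometer at 0, 1, 3, 5 and 7 h.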

Rattus norvegicus [3] = test: Antidiabetic effect in streptozo-nicotinamide rat model of diabetes assessed as change in blood glucose level at 100 mg/kg, po after 5 hrs relative to control; type: functional; procedure, shortened: as §1
Rattus norvegicus [4] = test: Antidiabetic effect in streptozo-nicotinamide rat model of diabetes assessed as change in blood glucose level at 100 mg/kg, po after 7 hrs relative to control; type: functional; procedure, shortened: as §1
Rattus norvegicus [5] = test: Antidiabetic effect in streptozo-nicotinamide rat model of diabetes assessed as change in blood glucose level at 100 mg/kg, po after 1 hr relative to control; type: functional; procedure, shortened: as §1

Chain of 11-beta-hydroxysteroid dehydrogenase 1 (Homo sapiens) (P28845 whole entry, looked up): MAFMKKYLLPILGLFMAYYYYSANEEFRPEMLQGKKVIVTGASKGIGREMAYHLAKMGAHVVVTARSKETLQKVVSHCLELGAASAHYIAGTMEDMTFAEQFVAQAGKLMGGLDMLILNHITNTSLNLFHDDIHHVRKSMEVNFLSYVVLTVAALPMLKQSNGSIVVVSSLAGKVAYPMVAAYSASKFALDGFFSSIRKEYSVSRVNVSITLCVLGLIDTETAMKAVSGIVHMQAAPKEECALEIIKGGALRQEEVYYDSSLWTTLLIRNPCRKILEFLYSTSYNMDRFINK

inhibition [1]	SMILES	Activity (Rattus norvegicus [2])	Activity (Rattus norvegicus [3])	Activity (Rattus norvegicus [4])	Activity (Rattus norvegicus [5])
37.6%	COc1ccc2nc(NS(=O)(=O)c3ccccc3)sc2c1	62.9%	31.5%	53.2%	78.1%
27.2%	Cc1ccc2nc(NS(=O)(=O)c3ccc(Cl)cc3)sc2c1	36.1%	12.2%	21.4%	34%
15.5%	CCOc1ccc2nc(NS(=O)(=O)c3ccc([N+](=O)[O-])cc3)sc2c1	–	–	–	–

Continued, compound first:

SMILES	inhibition [1]	Activity (Rattus norvegicus [2])	Activity (Rattus norvegicus [3])	Activity (Rattus norvegicus [4])	Activity (Rattus norvegicus [5])
Cc1ccc2nc(NS(=O)(=O)c3ccc([N+](=O)[O-])cc3)sc2c1	11.1%	–	–	–	–
COc1ccc(Cl)cc1C(=O)NCCc1ccc(S(=O)(=O)NC(=O)NC2CCCCC2)cc1 [GLYBURIDE]	–	32.6%	51.5%	55.4%	78%
CCOc1ccc2nc(NS(=O)(=O)c3ccc(C)cc3)sc2c1	16.4%	–	–	–	–
COc1ccc2nc(NS(=O)(=O)c3ccc([N+](=O)[O-])cc3)sc2c1	53.3%	42.5%	18.1%	27.8%	69.7%
COc1ccc(S(=O)(=O)Nc2nc3ccc([N+](=O)[O-])cc3s2)cc1	25.6%	49%	19.1%	29%	77.1%
CC(=O)Nc1ccc(S(=O)(=O)Nc2nc3ccc([N+](=O)[O-])cc3s2)cc1	7.69%	11.8%	4%	30%	37.2%
